This is a sample that favours compounds with a hit; in the whole collection about 3.1% have one here.
HCV core dimer = blocks dimerization of HCV core protein; TR-FRET GST/Flag-core106 dimerization, 1536-well; inhibition, % at 5 µM; hit rate 0.33% among 300,000;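 active = inhibition above the mean of all tested compounds plus 3 SD, set per screening campaign, cut at about 45% in these data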
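Test system: GST/Flag-tagged HCV core106 proteins; Medium: KF-containing HEPES buffer, pH 7.45, DTT, CHAPS, BSA; Times: compound-protein-antibody incubation 4 h at 22.5 °C; Detection: TR-FRET 671 and 617 nm emission; Benchmarks: wells lacking GST-core106 and wells with excess unlabelled core106.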
PP5 inh = blocks human protein phosphatase 5 activity. purified PP5c, OMFP substrate fluorescence. hit rate 0.18% among 320,000. inhibition, % at 6.7 µM. AID 1987;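 active = inhibition above the campaign's mean inhibition across all tested compounds plus 3 SD, cut at about 9.5% in these data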
NadD inh = NadD (S. aureus) enzyme inhibition. purified NadD enzyme, colorimetric absorbance read-out. inhibition, % at 20 µM. hit rate 0.78% among 360,000; in the data active = inhibition above about 26%
Myeloid diff MLP = myeloid differentiation induction | ER-HoxA9 myeloid progenitors, lysozyme-GFP differentiation, flow cytometry | calls only at 10 µM | hit rate 1% among 360,000 | AID 624256;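 active = normalized GFP-positive differentiation at or above the plate's own cutoff, the solvent-only control mean plus 3 SD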;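 also: cells exposed to compound for four days before flow analysis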
CTSL1 counter = counter-screen for PFM18AAP inhibitors: inhibitors of F. hepatica cathepsin L1 | recombinant F. hepatica cathepsin L1, Z-Leu-Arg-MCA fluorescence | AID 1906 | inhibition, % at 5.96 µM | hit rate 0.49% among 300,000;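 active = inhibition above the mean of all tested compounds plus 3 SD, set per screening campaign, cut at about 17% in these data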
PP1 inh = PP1-alpha (human) inhibition in PP5 counter-screen. purified PP1alpha, OMFP fluorescence. inhibition, % at 6.7 µM. hit rate 0.9% among 320,000;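 active = inhibition above the mean inhibition of all tested compounds plus 3 SD, computed separately for each screening campaign, cut at about 15% in these data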
Target sequence (P62136 whole entry, looked up): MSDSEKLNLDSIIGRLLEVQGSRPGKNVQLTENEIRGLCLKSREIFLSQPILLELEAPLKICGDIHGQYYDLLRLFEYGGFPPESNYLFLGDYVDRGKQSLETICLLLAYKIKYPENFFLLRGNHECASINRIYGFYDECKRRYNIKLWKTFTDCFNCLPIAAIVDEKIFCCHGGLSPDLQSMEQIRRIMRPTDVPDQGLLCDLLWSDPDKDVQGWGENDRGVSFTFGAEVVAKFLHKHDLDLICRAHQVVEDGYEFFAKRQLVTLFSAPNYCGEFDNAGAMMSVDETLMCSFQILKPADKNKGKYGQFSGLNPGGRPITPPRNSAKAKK
NadD inh conf = confirmation of Staphylococcus aureus NadD inhibitors; inhibition, % at 20 µM; hit rate 13% among 2,000; purified S. aureus NadD, colorimetric enzyme assay; shares compounds with NadD inh; in the data active = inhibition mostly above about 42%, no sharp cut-off; inactive = mostly below about 42%
Numbers stand for hits.

For CCOc1ccc(CCN2C(=S)N([C@@H](Cc3ccc(O)cc3)CN3CCC[C@@H]3CN3C(=S)NC[C@@H]3Cc3ccccc3)C[C@@H]2Cc2ccc(O)cc2)cc1 the results were NadD inh 45, Myeloid diff MLP inactive and NadD inh conf inactive.
`CCCS(=O)(=O)NC(=O)C1(C)CCCN(C(=O)c2ccc(OC)cc2OC)C1` (stereo not drawn) gave NadD inh inactive and Myeloid diff MLP inactive.
`O=C(Nc1nc(-c2ccccc2)cs1)c1ccc2c(c1)S(=O)(=O)c1ccccc1C2=O` gave HCV core dimer inactive, PP5 inh inactive, NadD inh 35, Myeloid diff MLP inactive, CTSL1 counter inactive, PP1 inh inactive and NadD inh conf inactive.
Screening COc1ccc(C(c2nnnn2CCc2ccccc2)N2CCN(C3CCCC3)CC2)cc1 (stereo not drawn) returned HCV core dimer inactive, PP5 inh inactive, NadD inh inactive, Myeloid diff MLP inactive, CTSL1 counter inactive and PP1 inh inactive.
Screening Cc1ccc(S(=O)(=O)NCC(=O)OC(C(=O)c2ccccc2)c2ccccc2)cc1 (stereo not drawn) returned HCV core dimer inactive, PP5 inh inactive, NadD inh inactive, Myeloid diff MLP inactive, CTSL1 counter inactive and PP1 inh inactive.
CC(=O)NC1C(OC(=O)/C=C/c2ccccc2)OC(COC(C)=O)C(OC(C)=O)C1OC(C)=O (stereo not drawn) was read as HCV core dimer inactive, PP5 inh inactive, NadD inh inactive, Myeloid diff MLP inactive, CTSL1 counter inactive and PP1 inh inactive.
For Cc1ccc(Cc2cnc(N3C(=N)SC(c4ccccc4)C3=O)s2)cc1 (stereo not drawn) the results were HCV core dimer inactive, PP5 inh inactive, NadD inh 51, Myeloid diff MLP inactive, CTSL1 counter inactive, PP1 inh inactive and NadD inh conf inactive.
For O=C(COC(=O)CN1C(=O)NC2(CCCC2)C1=O)Nc1c(Cl)cccc1C(F)(F)F the results were HCV core dimer inactive, PP5 inh inactive, NadD inh inactive, Myeloid diff MLP inactive, CTSL1 counter inactive and PP1 inh inactive.
Screening CN(C)c1ccc(-c2csc(C(O)(c3ccccc3)C(F)(F)F)n2)cc1 (stereo not drawn) returned NadD inh inactive and Myeloid diff MLP inactive.
Screening N#C/C(=C\C1=C(N2CCOCC2)C(=C/c2cccc([N+](=O)[O-])c2)/CC1)C(=O)Nc1ccccc1F returned HCV core dimer inactive, PP5 inh inactive, NadD inh inactive, Myeloid diff MLP inactive, CTSL1 counter inactive and PP1 inh inactive.
`CC(C)[C@H](NC(=O)c1ccccc1F)C(=O)OCC(=O)Nc1sccc1C(N)=O` gave NadD inh inactive and Myeloid diff MLP inactive.
Screening Cc1sc2ncnc(SCc3ccc(C(=O)O)cc3)c2c1C returned HCV core dimer inactive, PP5 inh inactive, NadD inh inactive, Myeloid diff MLP inactive, CTSL1 counter inactive and PP1 inh inactive.
`O=C(NCCc1c[nH]c2ccccc12)C1CCC(Cn2c(=S)[nH]c3ccccc3c2=O)CC1` (stereo not drawn) gave HCV core dimer inactive, PP5 inh inactive, NadD inh 33, Myeloid diff MLP inactive, CTSL1 counter inactive, PP1 inh inactive and NadD inh conf inactive.
`COc1cc2oc(=O)cc(CN3CCN(c4ccccc4F)CC3)c2cc1Cl` gave NadD inh 39, Myeloid diff MLP inactive and NadD inh conf inactive.
Screening CCOc1ccc(OCCC(=O)OCC(=O)N(CC)c2c(N)n(Cc3ccccc3)c(=O)[nH]c2=O)cc1 returned NadD inh inactive and Myeloid diff MLP inactive.
CC(=O)N(C)C[C@@H]1Oc2ncc(C#Cc3ccc(F)cc3)cc2C(=O)N([C@@H](C)CO)C[C@H]1C was read as NadD inh inactive and Myeloid diff MLP inactive.
COc1ccccc1NC(=O)c1c(Nc2ccccc2C)sc(C(=O)Nc2cccc(Cl)c2)c1N was read as HCV core dimer inactive, PP5 inh inactive, NadD inh 35, Myeloid diff MLP inactive, CTSL1 counter inactive, PP1 inh inactive and NadD inh conf 47.
For COc1ccc(/C=N/NC(=O)c2nn(-c3ccccc3)c(=O)c3c(N)scc23)cc1 the results were HCV core dimer inactive, PP5 inh inactive, NadD inh 51, Myeloid diff MLP inactive, CTSL1 counter 31, PP1 inh inactive and NadD inh conf inactive.
Screening Nc1cc(N)cc(Cc2ccccc2)c1 returned NadD inh 33, Myeloid diff MLP inactive and NadD inh conf inactive.
O=C(N/N=C\c1ccc(-c2ccccc2[N+](=O)[O-])o1)C1COc2cc3ccccc3cc2O1 (stereo not drawn) was read as HCV core dimer inactive, PP5 inh inactive, NadD inh 42, Myeloid diff MLP inactive, CTSL1 counter inactive, PP1 inh inactive and NadD inh conf inactive.
For CC(OC(=O)Cn1[nH]c(=O)c2ccccc2c1=O)C(=O)Nc1ccc(F)cc1Cl (stereo not drawn) the results were HCV core dimer inactive, PP5 inh inactive, NadD inh inactive, Myeloid diff MLP inactive, CTSL1 counter inactive and PP1 inh inactive.
For O=C1NC(=Nc2ccc(Cl)cc2)/C(=C/c2ccco2)S1 the results were HCV core dimer inactive, PP5 inh inactive, NadD inh 37, Myeloid diff MLP inactive, CTSL1 counter inactive, PP1 inh inactive and NadD inh conf inactive.
`COc1ccccc1Nc1nnc(C)c(=O)[nH]1` gave HCV core dimer inactive, PP5 inh inactive, NadD inh inactive, Myeloid diff MLP inactive, CTSL1 counter inactive and PP1 inh inactive.
C/C(CCC12CC3CC(CC(C3)C1)C2)=N\NC(N)=S was read as HCV core dimer inactive, PP5 inh inactive, NadD inh 34, Myeloid diff MLP inconclusive, CTSL1 counter inactive, PP1 inh inactive and NadD inh conf inactive.
For O=C(N/N=C/c1cn(-c2cccs2)nc1-c1ccccc1)c1ccccc1O the results were HCV core dimer inactive, PP5 inh inactive, NadD inh 34, Myeloid diff MLP inactive, CTSL1 counter inactive, PP1 inh inactive and NadD inh conf inactive.
`NC1=NC(=O)/C(=C/c2ccc(OCC(=O)O)cc2)S1` gave NadD inh inactive and Myeloid diff MLP inactive.
For Cc1ccc(NC(=O)c2nc[nH]c2C(=O)Nc2ccc(C)cc2)cc1 the results were HCV core dimer inactive, PP5 inh inactive, NadD inh inactive, Myeloid diff MLP inactive, CTSL1 counter inactive and PP1 inh inactive.
CCOc1ccc(CCN2C(=S)N([C@@H](CC(C)C)CN3CCCC3CN3C(=S)NC[C@@H]3Cc3ccc(O)cc3)C[C@@H]2CC(C)C)cc1 (stereo partly drawn) was read as NadD inh 36, Myeloid diff MLP inactive and NadD inh conf inactive.

Screens: PubChem, several laboratories
